Data reported in ChEMBL document CHEMBL3576795, “Neolignans and other metabolites from Ocotea cymosa from the Madagascar rain forest and their biological activities” (J Nat Prod, 2015).
Activity calls are given as the source filed them. The rule behind the calls is not given here.

How the values were obtained:
A2780 = assay: Antiproliferative against human A2780 cells after 2 days by AlamarBlue assay; type: functional, cell-based
Aedes aegypti = assay: Insecticidal activity against Aedes aegypti assessed as mortality at 4 mg/ml after 3 days; type: functional; settings: 72 h
Outline: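 A DMSO master stock of 4000 ppm was diluted with 90:10 water:acetone and robotically dispensed into six replicate plates. Plates were infested with about 1-day-old Aedes aegypti larvae hatched overnight in water with liver powder. They were covered to limit drying, held at room temperature for 3 days, and each well was scored for mortality.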

Plasmodium falciparum [1] = assay: Antiplasmodium activity against Plasmodium falciparum Dd2; type: functional, organism-based
Outline: (§1)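 Dd2 ring-stage cultures at 1% hematocrit and 1% parasitaemia were grown for 72 h at 37°C in 5.05% CO2/4.93% O2/90.2% N2 with increasing drug concentrations. Viability was read by SYBR Green I DNA quantitation in lysis buffer. IC50 was obtained by nonlinear regression and averaged over three independent runs, each in duplicate, ± S.E.M.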

Plasmodium falciparum [2] = assay: Antiplasmodium activity against chloroquine-resistant intraerythrocytic stage of Plasmodium falciparum Dd2 assessed as parasite growth inhibition after 72 hrs by SYBR Green I staining-based assay; type: functional, organism-based; settings: Dd2, 72 h; outline: as §1
Plasmodium falciparum [3] = assay: Antiplasmodium activity against chloroquine-sensitive Plasmodium falciparum PoW infected in human RBC assessed as parasite growth inhibition after 42 hrs by microculture radioisotope technique; type: functional, organism-based
Plasmodium falciparum [4] = assay: Antiplasmodium activity against chloroquine-resistant Plasmodium falciparum Dd2 infected in human RBC assessed as parasite growth inhibition after 42 hrs by microculture radioisotope technique; type: functional, organism-based; settings: Dd2, 42 h

Structure (SMILES) | inhibition (A2780) | IC50 (Plasmodium falciparum [2]) | other results
C=CCc1cc2c(cc1O[C@@H](C)Cc1cc(OC)c(OC)c(OC)c1)OCO2 | inactive | – | mortality at 4000 µg/mL (Aedes aegypti): ≥ 80%
C=CC[C@]12C[C@@]3(OCOC3=CC1=O)[C@H](C)[C@@H]2c1cc(OC)c(OC)c(OC)c1 | inactive | 7.7 µM | IC50 (Plasmodium falciparum [1]): 40.5 µM
C/C=C/c1cc(OC)c(OC(C)Cc2cc(OC)c(OC)c(OC)c2)c(OC)c1 (stereo not drawn) | – | – | IC50 (Plasmodium falciparum [3]): 12.4 µM; IC50 (Plasmodium falciparum [4]): 14.9 µM
C=CCC1(C(C)Cc2cc(OC)c(OC)c(OC)c2)C=C2OCOC2=CC1=O (stereo not drawn) | inactive | – | –
C=CCc1cc(OC)c(O[C@]23C[C@@H](CC=C)C(=O)C=C2OCO3)c(OC)c1 | inactive | – | –
C=CC[C@@]12C[C@]3(OCOC3=CC1=O)[C@@H](C)[C@@H]2c1cc(OC)c2c(c1)OCO2 | inactive | – | –
C=CCc1cc2c(c3c1O[C@H](c1ccc4c(c1)OCO4)[C@H]3C)OCO2 | inactive | – | –
C=CC[C@@]12C[C@]3(OCOC3=CC1=O)[C@@H](C)[C@@H]2c1cc(OC)c(OC)c(OC)c1 | inactive | – | –
C=CCC1(C(C)Cc2cc(OC)c(O)c(OC)c2)C=C2OCOC2=CC1=O (stereo not drawn) | inactive | – | IC50 (Plasmodium falciparum [1]): 42.1 µM
C=CC[C@@]12C[C@]3(OCOC3=CC1=O)[C@@H](C)[C@@H]2c1cc(O)c2c(c1)OCO2 | inactive | 42 µM | IC50 (Plasmodium falciparum [1]): 28.4 µM
C=CCc1cc(OC)c(O[C@@H](C)Cc2cc(OC)c(OC)c(OC)c2)c(OC)c1 | inactive | 3.3 µM | IC50 (Plasmodium falciparum [1]): 3.1 µM
C=CCC1(C(C)Cc2ccc(O)c(OC)c2)C=C2OCOC2=CC1=O (stereo not drawn) | inactive | – | –
C=CCc1cc2c(c3c1O[C@H](c1cc(OC)c(OC)c(OC)c1)[C@H]3C)OCO2 (relative stereo) | inactive | 0.45 µM | IC50 (Plasmodium falciparum [1]): 4.7 µM; mortality at 4000 µg/mL (Aedes aegypti): ≥ 80%
C=CC[C@@]12C[C@]3(OCOC3=CC1=O)[C@@H](C)[C@@H]2c1ccc2c(c1)OCO2 | inactive | 14.6 µM | mortality at 4000 µg/mL (Aedes aegypti): ≥ 80%
C=CCC1(C(C)Cc2ccc(OC)c(OC)c2)C=C2OCOC2=CC1=O (stereo not drawn) | inactive | – | –
C[C@@H]1CC[C@H]2[C@@H](C)C(=O)O[C@@H]3O[C@@]4(C)CC[C@@H]1[C@]32OO4 [ARTEMISININ] | – | 0.00082 µM | –
C=CC[C@]12C[C@@]3(OCOC3=CC1=O)[C@H](C)[C@@H]2c1cc(OC)c2c(c1)OCO2 | inactive | 4.1 µM | –
C=CCc1ccc(O[C@]23C[C@@H](CC=C)C(=O)C=C2OCO3)c(OC)c1 | inactive | – | –
